Test results from ChEMBL document CHEMBL1153536, “5-lipoxygenase-activating protein inhibitors: development of 3-[3-tert-butylsulfanyl-1-[4-(6-methoxy-pyridin-3-yl)-benzyl]-5-(pyridin-2-ylmethoxy)-1H-indol-2-yl]-2,2-dimethyl-propionic acid (AM103)” (J Med Chem, 2009).

Experiments:
Cytochrome P450 3A4 [1] = target: T1, Cytochrome P450 3A4 (Homo sapiens, UniProt P08684); assay: Inhibition of CYP3A4 assessed as inhibition rate
[2] = target: T2, Arachidonate 5-lipoxygenase-activating protein (Homo sapiens, UniProt P20292); assay: Displacement of [3H]3-[5-(pyrid-2-ylmethoxy)-3-tert-butylthio-1-benzyl-indol-2-yl]-2,2-dimethylpropionic acid from FLAP in human polymorphonuclear cell membrane
T2 sequence (P20292 whole entry): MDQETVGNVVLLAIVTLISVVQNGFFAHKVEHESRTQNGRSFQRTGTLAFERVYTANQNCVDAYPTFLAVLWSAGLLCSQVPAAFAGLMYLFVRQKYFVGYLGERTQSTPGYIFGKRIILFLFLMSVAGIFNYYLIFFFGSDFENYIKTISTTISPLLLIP

[3] = Inhibition of calcium ionophore A-23187-stimulated LTB4 production in human leukocytes by ELISA; assay type: functional, cell-based; conditions: Leukocyte
Method in brief: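 Dextran-sedimented, hypotonically lysed human leukocytes at 1.25 × 10^5 cells/mL, preincubated 5 min at 37 °C with compound in DMSO. Stimulated 5 min at 37 °C with A23187 (5 μL of 0.5 mM into 250 μL). Supernatant LTB4 measured by ELISA at 1:4 dilution; IC50 by nonlinear regression of % inhibition vs log concentration.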

Blood = assay: Inhibition of calcium ionophore A-23187-stimulated LTB4 production in human whole blood by ELISA; assay type: functional, tissue-based
Method in brief: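 Heparinized human whole blood preincubated 15 min at 37 °C with compound in DMSO. Stimulated 30 min at 37 °C with A23187 (2 μL of 1.5 mM into 150 μL). Plasma LTB4 measured by ELISA at 1:100 dilution; IC50 by nonlinear regression. A single value is one assay averaging two donors.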

Cytochrome P450 3A4 [4] = target: T1, Cytochrome P450 3A4; assay: Inhibition of CYP3A4; assay type: ADME
Cytochrome P450 2C9 = Cytochrome P450 2C9 (Homo sapiens, UniProt P11712); assay: Inhibition of CYP2C9; assay type: ADME
Cytochrome P450 2D6 = Cytochrome P450 2D6 (Homo sapiens, UniProt P10635); assay: Inhibition of CYP2D6; assay type: ADME
Rattus norvegicus = assay: (§1) Bioavailability in Sprague-Dawley rat at 2 mg/kg, iv and 10 mg/kg, po; assay type: ADME, organism-based; conditions: in vivo
Method in brief: (§2)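 Male rats fasted overnight, 2 or 3 per route. Dosing was 2 mg/kg i.v. as a jugular bolus in PEG400/ethanol/water (40/10/50) and 10 mg/kg p.o. by gavage in 0.5% methylcellulose. Jugular cannula blood was sampled up to 24 h (8-9 samples). Plasma was acetonitrile-precipitated with buspirone internal standard and quantified by LC-MS/MS, positive ESI MRM, calibration […], LLOQ 1-5 ng/mL.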

[5] = Half life in Sprague-Dawley rat at 2 mg/kg, iv; assay type: ADME, organism-based; set-up: dose 2 mg/kg, route intravenous; conditions: in vivo; method in brief: as §2
[6] = Cmax in Sprague-Dawley rat after 10 mg/kg oral dose; assay type: ADME, organism-based; set-up: dose 10 mg/kg, route oral; conditions: in vivo; method in brief: as §2
[7] = Volume of distribution at steady state in Sprague-Dawley rat at 2 mg/kg, iv and 10 mg/kg, po; assay type: ADME, organism-based; conditions: in vivo, read-out: Vdss; method in brief: as §2
[8] = target: Prostaglandin G/H synthase 1 (Homo sapiens, UniProt P23219); assay: Inhibition of COX1 in human whole blood; assay type: tissue-based
P2Y purinoceptor 12 = P2Y purinoceptor 12 (Homo sapiens, UniProt Q9H244); assay: Agonist activity at human P2Y12 receptor; assay type: functional
[9] = as §1; assay type: ADME, organism-based; conditions: Sprague-Dawley, in vivo; method in brief: as §2
[10] = AUC in Sprague-Dawley rat at 10 mg/kg, po; assay type: ADME, organism-based; set-up: dose 10 mg/kg, route oral; conditions: plasma; method in brief: as §2
[11] = Clearance in Sprague-Dawley rat at 2 mg/kg, iv and 10 mg/kg, po; assay type: ADME, organism-based; conditions: in vivo; method in brief: as §2

Sequence of Cytochrome P450 2D6 (P10635 whole entry): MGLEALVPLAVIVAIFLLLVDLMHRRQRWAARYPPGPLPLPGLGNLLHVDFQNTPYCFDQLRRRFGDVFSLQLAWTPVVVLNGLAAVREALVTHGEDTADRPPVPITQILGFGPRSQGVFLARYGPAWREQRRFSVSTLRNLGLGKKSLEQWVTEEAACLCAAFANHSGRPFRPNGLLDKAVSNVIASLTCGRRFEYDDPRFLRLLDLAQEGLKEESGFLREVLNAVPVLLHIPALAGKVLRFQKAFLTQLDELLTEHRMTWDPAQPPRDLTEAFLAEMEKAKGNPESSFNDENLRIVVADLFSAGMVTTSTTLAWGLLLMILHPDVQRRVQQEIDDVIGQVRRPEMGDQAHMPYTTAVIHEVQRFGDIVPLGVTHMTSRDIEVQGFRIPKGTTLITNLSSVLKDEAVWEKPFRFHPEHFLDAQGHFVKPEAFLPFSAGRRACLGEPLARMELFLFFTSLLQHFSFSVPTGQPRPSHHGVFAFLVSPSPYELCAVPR
T1 sequence (P08684 whole entry): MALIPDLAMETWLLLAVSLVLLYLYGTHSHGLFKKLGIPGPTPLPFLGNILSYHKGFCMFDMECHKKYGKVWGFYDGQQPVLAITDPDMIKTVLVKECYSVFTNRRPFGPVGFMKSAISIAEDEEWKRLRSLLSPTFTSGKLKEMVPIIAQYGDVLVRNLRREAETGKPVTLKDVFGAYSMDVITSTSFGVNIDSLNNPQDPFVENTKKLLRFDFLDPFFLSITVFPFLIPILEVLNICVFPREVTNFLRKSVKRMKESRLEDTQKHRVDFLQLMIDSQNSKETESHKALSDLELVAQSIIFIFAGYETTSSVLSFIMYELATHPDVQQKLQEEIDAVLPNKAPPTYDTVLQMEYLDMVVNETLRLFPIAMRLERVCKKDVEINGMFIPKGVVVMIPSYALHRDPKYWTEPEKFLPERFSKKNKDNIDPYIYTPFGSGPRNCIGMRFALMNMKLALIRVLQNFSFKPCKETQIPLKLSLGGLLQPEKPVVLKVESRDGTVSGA
Sequence of Cytochrome P450 2C9 (P11712 whole entry): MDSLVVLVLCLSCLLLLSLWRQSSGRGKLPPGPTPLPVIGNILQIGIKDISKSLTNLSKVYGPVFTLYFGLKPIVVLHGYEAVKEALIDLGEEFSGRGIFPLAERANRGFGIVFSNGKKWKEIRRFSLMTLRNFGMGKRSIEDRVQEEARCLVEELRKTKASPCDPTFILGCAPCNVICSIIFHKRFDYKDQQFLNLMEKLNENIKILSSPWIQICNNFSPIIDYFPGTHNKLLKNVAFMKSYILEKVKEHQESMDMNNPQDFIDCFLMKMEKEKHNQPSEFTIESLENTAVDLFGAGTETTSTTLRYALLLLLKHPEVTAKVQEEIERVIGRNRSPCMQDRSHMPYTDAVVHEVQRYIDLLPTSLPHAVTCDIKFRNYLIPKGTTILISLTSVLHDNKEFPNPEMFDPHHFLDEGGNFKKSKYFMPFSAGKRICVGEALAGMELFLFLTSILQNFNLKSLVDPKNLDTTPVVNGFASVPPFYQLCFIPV
Sequence of P2Y purinoceptor 12 (Q9H244 whole entry): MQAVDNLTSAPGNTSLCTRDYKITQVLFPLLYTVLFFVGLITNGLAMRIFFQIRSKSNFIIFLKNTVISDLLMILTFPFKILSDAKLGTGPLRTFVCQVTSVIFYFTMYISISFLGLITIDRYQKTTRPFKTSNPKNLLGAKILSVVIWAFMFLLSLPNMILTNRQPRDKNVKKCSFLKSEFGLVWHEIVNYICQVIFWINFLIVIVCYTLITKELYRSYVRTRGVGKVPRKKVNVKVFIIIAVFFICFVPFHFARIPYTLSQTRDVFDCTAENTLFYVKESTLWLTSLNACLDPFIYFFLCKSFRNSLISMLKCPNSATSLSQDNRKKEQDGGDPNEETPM
Sequence of Prostaglandin G/H synthase 1 (P23219 whole entry): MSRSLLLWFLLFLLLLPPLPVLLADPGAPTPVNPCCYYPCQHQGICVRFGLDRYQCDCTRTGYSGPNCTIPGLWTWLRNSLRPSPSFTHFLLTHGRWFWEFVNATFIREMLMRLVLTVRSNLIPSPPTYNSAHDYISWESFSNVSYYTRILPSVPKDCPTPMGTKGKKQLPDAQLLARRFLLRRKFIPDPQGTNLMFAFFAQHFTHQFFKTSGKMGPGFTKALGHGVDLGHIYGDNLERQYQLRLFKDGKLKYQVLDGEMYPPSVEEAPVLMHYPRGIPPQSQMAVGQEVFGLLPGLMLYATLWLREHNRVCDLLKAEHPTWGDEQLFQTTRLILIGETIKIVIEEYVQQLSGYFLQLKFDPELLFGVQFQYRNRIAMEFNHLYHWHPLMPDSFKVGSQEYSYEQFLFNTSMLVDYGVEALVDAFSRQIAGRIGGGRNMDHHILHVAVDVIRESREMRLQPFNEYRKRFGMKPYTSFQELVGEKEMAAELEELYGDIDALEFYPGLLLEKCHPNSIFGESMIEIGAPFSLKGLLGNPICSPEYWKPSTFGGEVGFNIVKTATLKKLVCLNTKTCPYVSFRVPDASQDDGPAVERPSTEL

IC50 [2] | IC50 [3] | IC50 (Blood) | IC50 (Cytochrome P450 3A4 [4]) | IC50 (Cytochrome P450 2C9) | IC50 (Cytochrome P450 2D6) | Compound | further results
4 nM | 3.6 nM | 1580 nM | 15100 nM | 26900 nM | > 30000 nM | COc1ccc(-c2ccc(Cn3c(CC(C)(C)C(=O)O)c(SC(C)(C)C)c4cc(OCc5ccccn5)ccc43)cc2)nn1 | F (Rattus norvegicus): 42%; half-life [5]: 2.1 h; Cmax [6]: 7900 ng/mL; Vd [7]: 0.47 L/kg
205 nM | 59 nM | 3420 nM | – | – | – | COc1ccc(-c2ccc(Cn3c(CC(C)(C)C(=O)O)c(S(=O)(=O)C(C)(C)C)c4cc(OCc5ccccn5)ccc43)cc2)cn1 | –
5.5 nM | 1.2 nM | 934 nM | – | – | – | COc1ccc(-c2cccc(Cn3c(CC(C)(C)C(=O)O)c(SC(C)(C)C)c4cc(OCc5ccccn5)ccc43)c2)cn1 | IC50 [8]: 420 nM
27 nM | 17 nM | 4370 nM | – | – | – | Cc1ccc(-c2ccc(Cn3c(CC(C)(C)C(=O)O)c(SC(C)(C)C)c4cc(OCc5ccccn5)ccc43)cc2)nn1 | –
229 nM | 5.3 nM | 4860 nM | – | – | – | CC(C)(C)CCc1c(CC(C)(C)C(=O)O)n(Cc2ccc(-c3nccs3)cc2)c2ccc(OCc3ccccn3)cc12 | –

Continued, compound first:

Compound | IC50 [2] | IC50 [3] | IC50 (Blood) | IC50 (Cytochrome P450 3A4 [4]) | IC50 (Cytochrome P450 2C9) | IC50 (Cytochrome P450 2D6) | further results
COc1nc(-c2ccc(Cn3c(CC(C)(C)C(=O)O)c(SC(C)(C)C)c4cc(OCc5ccccn5)ccc43)cc2)cs1 | 3.3 nM | – | – | – | – | – | TDI (Cytochrome P450 3A4 [1]): 0.018 min⁻¹
CC(C)(C)Sc1c(CC(C)(C)C(=O)O)n(Cc2ccc(-c3cncnc3)cc2)c2ccc(OCc3ccccn3)cc12 | 7.7 nM | 3.3 nM | 1040 nM | – | – | – | –
CC(C)(C)Sc1c(CC(C)(C)C(=O)O)n(Cc2ccc(-c3ncccn3)cc2)c2ccc(OCc3ccccn3)cc12 | 6.9 nM | 6.4 nM | 1210 nM | > 10000 nM | > 10000 nM | > 10000 nM | –
CCCCC/C=C\C\C=C/C=C/C=C/[C@@H](SC[C@H](N)C(=O)O)[C@@H](O)CCCC(=O)O [LEUKOTRIEN E4] | – | – | – | – | – | – | EC50 (P2Y purinoceptor 12): 1.3 nM
CC(C)(C)Sc1c(CC(C)(C)C(=O)O)n(Cc2ccc(-c3nccs3)cc2)c2ccc(OCc3ccccn3)cc12 | 4.8 nM | 1 nM | 273 nM | 1400 nM | 9100 nM | 4000 nM | TDI (Cytochrome P450 3A4 [1]): 0.033 min⁻¹; bioavailability [9]: 50%; half-life [5]: 6.3 h; Cmax [6]: 4300 ng/mL; AUC [10]: 9540 ng·h/mL; clearance [11]: 8.6 mL/min/kg; Vd [7]: 0.71 L/kg
CC(C)(C)Sc1c(CC(C)(C)C(=O)O)n(Cc2ccc(Cl)cc2)c2ccc(OCc3ccccn3)cc12 | 1.7 nM | 0.8 nM | 512 nM | 11500 nM | 1000 nM | > 30000 nM | –
CC(C)(C)Sc1c(CC(C)(C)C(=O)O)n(Cc2ccc(-c3cnccn3)cc2)c2ccc(OCc3ccccn3)cc12 | 28 nM | 12 nM | 1650 nM | – | – | – | –
